Sampled rows, rich in hits. Any-hit rate of the full collection: about 1.7%.
Rev-erbA mod – modulators of human Rev-erb alpha DNA binding. Rev-erbα–FITC-DNA binding, fluorescence polarization, 90 min. activity, % at 10 µM. 0.79% of 370,000 active. P20393. AID 1259318;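 active = activity above about 14%, limit read from the data; passing the limit was not always enough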;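 also: 0% = DMSO wells with 35 nM protein and 100% = DMSO wells with 750 nM protein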
Target sequence (P20393 whole entry, looked up): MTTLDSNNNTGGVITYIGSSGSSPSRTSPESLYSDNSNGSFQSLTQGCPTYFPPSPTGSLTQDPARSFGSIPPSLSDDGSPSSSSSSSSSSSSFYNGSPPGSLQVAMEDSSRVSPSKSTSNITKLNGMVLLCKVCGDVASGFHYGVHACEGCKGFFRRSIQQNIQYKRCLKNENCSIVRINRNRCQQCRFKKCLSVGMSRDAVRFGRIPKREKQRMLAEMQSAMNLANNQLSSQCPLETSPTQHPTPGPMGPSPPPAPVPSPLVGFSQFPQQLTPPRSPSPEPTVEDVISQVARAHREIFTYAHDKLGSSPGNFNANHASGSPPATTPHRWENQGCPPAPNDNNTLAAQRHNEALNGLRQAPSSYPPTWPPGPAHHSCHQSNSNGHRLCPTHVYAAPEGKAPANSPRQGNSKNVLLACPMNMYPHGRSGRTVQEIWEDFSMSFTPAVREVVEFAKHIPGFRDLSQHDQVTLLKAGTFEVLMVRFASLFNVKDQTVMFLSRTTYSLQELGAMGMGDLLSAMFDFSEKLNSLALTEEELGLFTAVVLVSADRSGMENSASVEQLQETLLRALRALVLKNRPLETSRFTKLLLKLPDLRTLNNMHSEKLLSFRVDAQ
CSN deneddyl inh – CSN deneddylation inhibition. Purified CSN, SCF-Nedd8-OG deneddylation, fluorescence polarization. inhibition, % at 12.5 µM. 0.38% of 360,000 active. AID 651999;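 active = pattern-corrected inhibition above about 35%, with an unprinted fluorescence ratio check between 0.5 and 1.5, limit read from the data, passing the limit was not always enough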;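 also: 0% = enzyme with substrate and 100% = substrate without enzyme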
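Assay system: purified human Csn5 enzyme expressed in HEK293T cells; measure: % inhibition; also added: SCFSkp2-Nedd8OG substrate at 10 nM final; technique: fluorescence polarization; times: reaction 90 min, room temperature; medium: Tris buffer pH 7.5, NaCl, DTT, Tween-20, trehalose, ovalbumin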
HNF4A DNA FP – change in binding of human HNF4 alpha to DNA; P41235; HNF4a-FITC DNA binding, fluorescence polarization, 1 h; activity change, % at 10 µM; 0.3% of 360,000 active; AID 1224865; in the data active = activity change above about 30%, passing the limit was not always enough
TPT1 inhibitor – inhibitors of Candida albicans tRNA 2'-phosphotransferase TPT1. 0.81% of 300,000 active. recombinant caTPT1, FP RNA substrate dephosphorylation. inhibition, % at 5 µM. AID 1962;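 active = inhibition above the mean of all tested compounds plus 3 SD, set per screening campaign, cut at about 24% in these data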;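 also: plate controls were DMSO alone for no effect and ferristatin control at 100 nM for full effect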
NR1D1 mod conf – Rev-erb alpha (human) modulation, hit confirmation. shares compounds with Rev-erbA mod. Rev-erb alpha FITC-DNA binding, fluorescence polarization, 90 min. activation, % at 25 µM. 61% of 3,000 active. AID 1259319;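 active = activation at or above a set limit, or at least 3 SD above the negative control mean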;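 also: 0% = 35 nM protein with DMSO and 100% = 750 nM protein high control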
RORg counter – counter-screen for Rev-erb alpha modulators: RORgamma DNA binding; shares compounds with Rev-erbA mod; purified RORgamma protein-FITC-DNA binding, fluorescence polarization; IC50, µM; 8% of 910 active; AID 1259320;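 active = Compounds whose fitted half-maximal concentration for disrupting protein-DNA binding is below 10 micromolar; the record names Rev-erb in its text, so the target is in doubt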
* marks the source's active call; other numbers are inactive results; . = no result given.

SMILES	Rev-erbA mod	CSN deneddyl inh	HNF4A DNA FP	TPT1 inhibitor	NR1D1 mod conf	others
Cc1cc(C)c(Cn2c3ccccc3c3cnn(CC(=O)NCc4ccccn4)c(=O)c32)c(C)c1	39*	13	3	0	18*
CCOC1=C2[C@H](c3ccccc3)N(S(=O)(=O)c3ccc(C)cc3)[C@H](C(C)C)[C@H]2C(C#N)(C#N)C(C#N)(C#N)C1	-1	.	.	.	.
O=C1N2Cc3ccccc3C2CS(=O)(=O)N1C1CCCC1 (centres undefined)	-5	.	.	.	.
C[C@H](O)[C@@H]1C(=O)N2CCc3c([nH]c4c(-c5ccccc5)cccc34)[C@@H]2C[C@@H]1N(C)C(=O)c1cc(Cl)cc(Cl)c1	-1	.	.	.	.
Cc1cc(=O)oc2cc(OCC(=O)N3CCc4ccccc4C3)ccc12	1	0	0	3	.
CN(C)C(CNC(=O)c1cccc(S(=O)(=O)N2CCN(c3ccc(F)cc3)CC2)c1)c1ccccc1 (centres undefined)	2	-2	-2	.	.
Cc1sc2ncnc(N3CCC(C(=O)Nc4nnc(CC(C)C)s4)CC3)c2c1C	17*	-3	0	-6	12
O=C(O)c1cccc(Nc2nc(-c3ccc([N+](=O)[O-])cc3)nc3ccccc23)c1	5	-1	-2	.	.
CC(=O)O[C@H]1C[C@@H](n2cnc3c(Cl)ncnc32)[C@@H]2OC(C)(C)O[C@@H]21	4	.	.	.	.
CCCN(C(=O)c1cc(-c2ccco2)nc2ccccc12)c1c(N)n(Cc2ccccc2)c(=O)[nH]c1=O	-30	11	-9	-1	.
O=[N+]([O-])c1ccc(Sc2nc3ccccc3[nH]2)c(Cl)c1	-5	.	.	.	.
CCc1cc2cc(C)cc(C)c2nc1SCC(=O)N1CCCC1	58*	3	-2	1	41*	RORg counter=>40
CCOC(=O)c1cc(-c2ccc3c(c2)OCO3)nc2onc(C)c12	33*	2	4	-2	9
c1cnc(SCC2CCCCC2)c(-c2nc3ccccc3[nH]2)c1	32*	.	.	.	33*	RORg counter=>40
CC1=CC(=C(c2ccc(N)cc2)c2ccc(N)cc2)C=CC1=N	-8	.	.	.	.
COc1ccc(-c2nsc3c(N4CCCCC4)ncnc23)cc1	20*	1	-4	0	1
N#C/C(=C\c1ccc(-c2ccc(C(=O)O)cc2)o1)c1nc2ccccc2[nH]1	42*	126	145	.	27*
Cc1cc(C)c(C#N)c(SCC(=O)Nc2ccccc2C)n1	4	1	0	2	.
Cc1cccc(NC(=O)c2cc(NC(=O)c3ccccc3)ccc2N2CCCCC2)c1	34*	1	-1	-2	1
CC1CCN(Cc2cc(=O)oc3ccc(C(C)C)cc23)CC1	22*	0	0	2	33*	RORg counter=>40
CC(=O)c1sc(NC(=O)COc2ccc(Br)cc2)nc1C	43*	7	3	3	49*	RORg counter=>40
O=c1cc(-c2ccncc2)oc2c1ccc1ccccc12	-4	9	-3	3	.
COC(=O)[C@]1(Cc2ccccc2)N[C@H](c2ccc(-c3ccccc3)cc2)[C@@H]2C(=O)N(C)C(=O)[C@@H]21	-1	5	7	0	.
O=C(CSc1nnc(SCc2ccccc2)s1)N/N=C/c1c[nH]c2ccccc12	-14	3	13	.	.
Cc1ccc(C)c(NC(=O)CSc2nc3ccccc3nc2N2CCOCC2)c1	32*	-4	1	3	24*
SMILES	Rev-erbA mod	CSN deneddyl inh	HNF4A DNA FP	TPT1 inhibitor	NR1D1 mod conf	others
Cn1c(/C(C#N)=C(\O)COc2ccc3ccccc3c2)nc2ccccc21	23*	6	2	-5	9
N#Cc1cnn2c1nc(N1CCCCC1)c1ccccc12	32*	3	3	-2	3
Cc1ccc(-c2nc3ccccc3n3nnnc23)cc1	4	0	0	.	.
Cc1cc(NC(=O)c2c(Cl)cccc2Cl)no1	-7	-1	-1	3	.
CCOC(=O)c1c(NC(=O)CN2C(=O)NC3(CCCCCC3)C2=O)sc(C)c1-c1ccc(C)cc1	25*	-7	0	2	17*
CCCCOCC1CN(CCCC)S(=O)(=O)c2c(NCc3cc(OC)c(OC)c(OC)c3)cccc2O1 (centres undefined)	4	.	.	.	.
O=c1[nH]cnc2c1ncn2C1O[C@H](CO)[C@@H](O)[C@H]1O (some centres undefined)	-3	.	.	.	.
CCCCNC(=O)c1nn2c(C(F)(F)F)cc(-c3ccc(OC)cc3)nc2c1Br	48*	-4	0	1	9
COc1ccc(OC)c(Nc2nc(-c3ccccc3O)nc3ccccc23)c1	327*	-10	-1	3	224*	RORg counter=>40
Cc1ccc2nc(-c3cc(-c4ccccc4)no3)cn2c1	37*	5	10	2	19*
O=C(Nc1ccc2c(c1)C(=O)N(c1ccccc1)C2=O)c1cccs1	20*	-5	2	0	-6
COc1ccc(CNC(=O)CCC(=O)c2ccc(C)cc2)cc1OC	-1	1	-1	1	.
Cc1cc(NC(=O)c2cccc(C(=O)Nc3cc(C)on3)n2)no1	22*	12	0	0	17*
C[C@@H]1CC2C3CCC4=CC(=O)C=C[C@]4(C)[C@@]3(F)[C@@H](O)C[C@]2(C)[C@@]1(O)C(=O)COP(=O)(O)O (some centres undefined)	-7	.	.	.	.
Cc1ccc(-n2nc(C)c3c(-c4cccs4)c(C#N)c(N)nc32)cc1	60*	1	3	7	30*
Cc1cc(Oc2cccnc2)ccc1NC(=O)CCc1c[nH]c2ccccc12	4	.	.	.	.
O=C(Nc1ccc(-c2nc3ccccc3s2)c(O)c1)C1=COCCO1	87*	13	2	1	12
O=C(O)[C@H]1/C(=C/CO)O[C@@H]2CC(=O)N21	-1	.	.	.	.
Cc1ccccc1NC(=O)CSc1nc(N)c(C#N)c(-c2cccs2)c1C#N	126*	-2	-2	1	95*
CCCC[C@H]1C2CC(OC(=O)Nc3cccc(Cl)c3)C(C2)[C@H]2CCCCN21 (some centres undefined)	0	.	.	.	.
Cc1cc(C)c2nc(SCC(=O)N3CC(=O)Nc4ccccc43)c(C#N)cc2c1	98*	4	7	17	64*	RORg counter=>40
O=C(O)c1ccc(N/N=C/c2cc3ccccc3nc2Cl)cc1	3	2	10	20	.

From PubChem BioAssay
